Compound activity deposited in PubChem BioAssay by several laboratories.
M18AAP inhibitor – PfM18AAP enzyme inhibition; recombinant PfM18AAP, H-Glu-NHMec fluorogenic cleavage; inhibition, % at 7.35 µM; 290,000 compounds, 1.2% hits; AID 1822;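 active = inhibition above the campaign mean inhibition over all tested compounds plus 3 SD, cut at about 28% in these data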;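 note: 0% = plate median of test compound wells and 100% = 2 mM ZnCl2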
CTSL1 counter – cathepsin L1 inhibition, PFM18AAP counter-screen | 300,000 compounds, 0.49% hits | inhibition, % at 5.96 µM | recombinant F. hepatica cathepsin L1, Z-Leu-Arg-MCA fluorescence | AID 1906;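 active = inhibition above the mean of all tested compounds plus 3 SD, set per screening campaign, cut at about 17% in these data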;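 note: 0% = plate median of test compound wells and 100% = 1 µM Z-Phe-Ala-diazomethylketone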
FXN GAA850 act – increases GAA850 frataxin promoter reporter activity. HEK293 lucGAA850 FXN promoter luciferase reporter, 24 h; percent of 10 µM SAHA response. 360,000 compounds, 0.56% hits. activation, % at 6 µM;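 active = activation above the average of all compounds screened plus 3 SD, cutoff fixed separately per campaign, cut at about 7.5% in these data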;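 note: 0% = DMSO wells and 100% = 10 µM SAHA wells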
AHR act – human AHR activation; activation, % at 5 µM; 320,000 compounds, 2.5% hits; AID 2796; AHR-responsive luciferase reporter cells, luminescence; P35869; in the data active = activation above about 47%;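 note: 0% = vehicle wells and 100% = reference agonist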
SENP1 inh – inhibitors of human SENP1 SUMO protease catalytic domain | recombinant SENP1 catalytic domain, CyPet-SUMO1-YPet FRET cleavage | AID 624204 | Q9P0U3 | inhibition, % at 10 µM | 360,000 compounds, 0.21% hits;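 active = inhibition at least 30% at 10 µM, raw YFP signal under a set limit, fluorescence ratio 0.5 to 1.5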;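 note: 0% = enzyme with DMSO and 100% = no enzyme wells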
Target sequence (Q9P0U3 419-644 limits assumed): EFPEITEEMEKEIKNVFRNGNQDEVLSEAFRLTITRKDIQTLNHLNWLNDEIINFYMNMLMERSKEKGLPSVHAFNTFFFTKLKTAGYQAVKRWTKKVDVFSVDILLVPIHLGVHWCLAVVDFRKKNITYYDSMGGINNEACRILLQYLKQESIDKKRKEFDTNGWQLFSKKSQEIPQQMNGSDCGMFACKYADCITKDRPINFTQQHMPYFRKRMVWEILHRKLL
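material = recombinant human SENP1 catalytic domain, His6-tagged | quantity = 20 pM enzyme | reagent = 25 nM SUMO1 FRET substrate | compound dosing = 10 µM single point, 0.5% DMSO | timing = 50 min enzyme reaction, room temperature, light-protected | detection = FRET, CFP and YFP emission | control set = no-enzyme low, enzyme-DMSO high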
HDAC3 inhib – human HDAC3 inhibition | 320,000 compounds, 0.15% hits | inhibition, % at 8.3 µM | AID 2718 | recombinant HDAC3, fluorogenic peptide/trypsin coupled, fluorescence; in the data active = inhibition above about 26%, passing the limit was not always enough
Starred values were filed as active, the others as inactive. Shown are actives, neighbours in structure and some others; about 4.2% of the full set was active somewhere.

`O=C(NN1C(=O)/C(=C/c2ccc(O)cc2)SC1=S)c1ccccc1O` gave M18AAP inhibitor 6, CTSL1 counter 0, FXN GAA850 act 2, AHR act -1, SENP1 inh 81 and HDAC3 inhib 11.
`O=C(C1=NN[C@@H]2C(=O)N(c3cccc(C(F)(F)F)c3)C(=O)[C@H]12)c1ccc2ccccc2n1` gave M18AAP inhibitor 3, CTSL1 counter 0, FXN GAA850 act 0, AHR act 29, SENP1 inh -31 and HDAC3 inhib 5.
`COCCn1c(SCC(=O)NCC(c2ccccc2)N(C)C)nc2sc3c(c2c1=O)CCC3` (stereo unspecified) gave FXN GAA850 act 4 and SENP1 inh -2.
Screening COc1ccc2c(c1)C(=NNC(=O)c1ccccn1)c1cc(OC)ccc1-2 returned M18AAP inhibitor -3, CTSL1 counter 1, FXN GAA850 act 1, AHR act 52*, SENP1 inh 1 and HDAC3 inhib 2.
CC(C)NC(=O)CNc1ccc(C(F)(F)F)cc1[N+](=O)[O-] was read as M18AAP inhibitor 5, CTSL1 counter 3, FXN GAA850 act 1, AHR act 52*, SENP1 inh -4 and HDAC3 inhib 2.
`Nc1ccccc1-c1nc2ccccc2s1` gave M18AAP inhibitor 2, CTSL1 counter 4, FXN GAA850 act 7, AHR act 57*, SENP1 inh -115 and HDAC3 inhib -45.
For O=C(CN1CCCc2ccccc21)N/N=C/c1ccccc1O the results were M18AAP inhibitor 6, CTSL1 counter 3, FXN GAA850 act -2, AHR act 47*, SENP1 inh -5 and HDAC3 inhib 4.
`Nc1c(C(=O)Nc2ccc(Br)cc2)sc2nc(-c3ccco3)ccc12` gave M18AAP inhibitor 14, CTSL1 counter 5, FXN GAA850 act 1, AHR act 60*, SENP1 inh -22 and HDAC3 inhib -2.
Cn1c(O)c(/C=C2\C=NN=C2c2ccccc2)sc1=S was read as M18AAP inhibitor 1, CTSL1 counter 0, FXN GAA850 act 4, AHR act 75*, SENP1 inh -7 and HDAC3 inhib -6.
Screening O=C(Nc1nccs1)c1ccc(Br)o1 returned M18AAP inhibitor 8, CTSL1 counter 2, FXN GAA850 act 2, AHR act 57*, SENP1 inh -25 and HDAC3 inhib 3.
O=C1N(c2ccccc2)CCN1c1ccccc1 was read as M18AAP inhibitor -12, CTSL1 counter -1, FXN GAA850 act 4, AHR act 8, SENP1 inh 0 and HDAC3 inhib -6.
COc1cc(C(=O)NCC(C)(C)CNC(=O)c2cc(OC)c(OC)c(OC)c2)cc(OC)c1OC was read as M18AAP inhibitor 2, CTSL1 counter -2, FXN GAA850 act 0, AHR act -1, SENP1 inh -1 and HDAC3 inhib -9.
CSc1nc2c(C)c(C)c(C)c(C)c2[nH]1 was read as M18AAP inhibitor -2, CTSL1 counter -3, FXN GAA850 act -1, AHR act 47*, SENP1 inh 0 and HDAC3 inhib 2.
Screening COc1ccc2cc(OCC(=O)NNC(=O)Nc3ccc(C(C)=O)cc3)ccc2c1 returned M18AAP inhibitor 7, CTSL1 counter -4, FXN GAA850 act 2, AHR act 9, SENP1 inh 0 and HDAC3 inhib 3.
Screening C=CCNC(=O)CSc1nnc(-c2cccc(S(=O)(=O)N3CCOCC3)c2)o1 returned FXN GAA850 act -1 and SENP1 inh 2.
COc1cc(Cl)c(C)cc1NC(=O)c1cccc(OC)c1OC was read as M18AAP inhibitor 4, CTSL1 counter 5, FXN GAA850 act 7, AHR act 58*, SENP1 inh 2 and HDAC3 inhib -3.
CN(C)c1ccc(/C=N/NC(=O)c2ccc3nc[nH]c3c2)cc1 was read as M18AAP inhibitor -4, CTSL1 counter 21*, FXN GAA850 act 2, AHR act 8, SENP1 inh -13 and HDAC3 inhib 2.
`N#CC(=C(c1ccccc1)c1ccccc1)c1ccccc1` gave FXN GAA850 act -1 and SENP1 inh 0.
COc1ccc(C2C(C(N)=O)=C(C)Nc3nc(-c4ccccc4)nn32)cc1OC (stereo unspecified) was read as M18AAP inhibitor 6, CTSL1 counter 3, FXN GAA850 act 0, AHR act 2, SENP1 inh -88 and HDAC3 inhib 22.
Screening C[C@H](NC(=O)c1ccccc1Cl)C(=O)OCc1cn2cc(Cl)ccc2n1 returned CTSL1 counter -4, FXN GAA850 act 1, AHR act 0, SENP1 inh -1 and HDAC3 inhib -2.
For COc1ccc(NC(=O)c2ccccc2NC(=O)c2ccco2)cc1 the results were M18AAP inhibitor -5, CTSL1 counter 4, FXN GAA850 act -4, AHR act 63*, SENP1 inh 2 and HDAC3 inhib -3.
For CCCCNC(=S)N(C)/N=C/c1c(C)[nH]c2ccccc12 the results were M18AAP inhibitor 0, CTSL1 counter 9, FXN GAA850 act 1, AHR act 71*, SENP1 inh 9 and HDAC3 inhib 5.
Screening CCS(=O)(=O)N1CCC(NC(=O)C(Cc2cc(OC)ccc2OC)NC(C)=O)CC1 (stereo unspecified) returned M18AAP inhibitor 9, CTSL1 counter 4, FXN GAA850 act 2, AHR act 0, SENP1 inh 2 and HDAC3 inhib 2.
Screening CCOC(=O)[C@]12CCC=C1N(Cc1ccc(Cl)cc1Cl)C(=O)[C@H](CC(=O)NCc1cccc3ccccc13)C2 returned SENP1 inh -1.
O=c1[nH]c(Nc2ccccc2)cc2cc(Br)ccc12 was read as CTSL1 counter 61*, FXN GAA850 act 0, AHR act 32, SENP1 inh -113 and HDAC3 inhib 3.
`COc1ccc(-c2cc(-c3cc(F)ccc3O)[nH]n2)cc1OC` gave M18AAP inhibitor 10, CTSL1 counter 1, FXN GAA850 act 6, AHR act 50*, SENP1 inh 0 and HDAC3 inhib -1.
Screening COc1ccc(C(=O)N/C(=C\c2cn(S(=O)(=O)N(C)C)c3ccccc23)C(=O)N2CCN(C)CC2)cc1 returned M18AAP inhibitor -1, CTSL1 counter -9, FXN GAA850 act 0, AHR act 2, SENP1 inh 1 and HDAC3 inhib 5.
Screening CCN(C(=O)CN1CCCCCC1)c1c(N)n(Cc2ccccc2)c(=O)[nH]c1=O returned FXN GAA850 act 0, AHR act 0, SENP1 inh -87 and HDAC3 inhib 4.
Screening CC(=O)C1=C(c2ccccc2)N(C(C)=O)n2c(C)nnc2S1 returned M18AAP inhibitor -5, CTSL1 counter -20, FXN GAA850 act -1, AHR act 51*, SENP1 inh 0 and HDAC3 inhib -6.
